Measurements from ChEMBL document CHEMBL2375351, “Degradation of MAC13243 and studies of the interaction of resulting thiourea compounds with the lipoprotein targeting chaperone LolA” (Bioorg Med Chem Lett, 2013).
≈ marks a conversion by molar mass, not a printed value. Calls of active or inactive are those of the source. The rule behind the calls is not given here.

Tests used:
[1] = system: Bacillus subtilis; assay: Antibacterial activity against Bacillus subtilis 168 assessed as growth inhibition after 16 hrs; type: functional; conditions: subsp. subtilis str. 168, 16 h
Method in brief: (§1)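 Broth microdilution in liquid LB with B. subtilis 168 or P. aeruginosa PAO1. Overnight cultures were diluted 1:100, grown to OD600 0.4, then diluted 1:100,000 into serially diluted compound (1–256 µg/mL). Plates were incubated 16 h at 37 °C, static, except B. subtilis, which was shaken at 250 rpm. MIC is the lowest concentration giving OD600 below 0.05.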

[2] = system: Pseudomonas aeruginosa; assay: Antibacterial activity against Pseudomonas aeruginosa PAO1 assessed as growth inhibition after 16 hrs; type: functional; conditions: PAO1, 16 h; method in brief: as §1
[3] = system: Escherichia coli; assay: Antibacterial activity against Escherichia coli MG1655 overexpressing lolA assessed as growth inhibition after 16 hrs; type: functional; conditions: MG1655, 16 h
[4] = system: Escherichia coli; assay: Antibacterial activity against Escherichia coli EB2120 conditional lolA strain with lolA deletion and complementing copy placed at araBAD locus at 1 to 256 ug/mL after 18 hrs in presence of 0.00002 to 0.2% of arabinose; type: functional, organism-based
Method in brief: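 Conditional lolA strain EB2120 (chromosomal lolA deleted, complementing copy at araBAD under arabinose control), grown to OD600 ~0.4–0.5. […] Fold sensitization is the MIC under LolA depletion relative to the fully complemented 0.2% arabinose condition.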

[5] = Binding affinity to recombinant Escherichia coli LolA by STDD NMR spectra analysis
[6] = system: Escherichia coli; assay: Potency index, ratio of MIC for Escherichia coli EB2120 conditional lolA strain with lolA deletion and complementing copy placed at araBAD locus in presence of 0.2% arabinose to MIC in presence of 0.00002% of arabinose; type: functional
[7] = system: Escherichia coli; assay: Binding affinity to LolA in Escherichia coli EB68 assessed as change in cell shape from rod to sphere at 10 ug/mL measured every 1 hr for 4 hrs by phase contrast microscopic analysis
Method in brief: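 E. coli EB68 (MG1655) was subcultured 1:100 into LB and grown to OD600 ~0.5, then washed once in fresh medium. Cells were resuspended in LB with compound at 10 µg/mL, placed on poly-lysine-treated slides and examined by phase contrast light microscopy at 1 h intervals for rod-to-sphere shape change.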

[8] = system: Escherichia coli; assay: Potency index, ratio of MIC for Escherichia coli AG1 overexpressing lolA to MIC for lolA-deficient Escherichia coli AG1; type: functional
[9] = Half life of the compound in water at 250 uM measured up to 48 hrs by reverse phase HPLC analysis; type: physicochemical
Method in brief: (§2)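 Compound at 250 µM final was incubated in DMSO, H2O, 50 mM acetate buffer (pH 4) or 50 mM citrate buffer (pH 11). Samples were analysed over time by reverse phase C18 HPLC using a 10 min gradient of 0.1% TFA water to acetonitrile, with detection at 270 nm. Parent peak areas were plotted against time and fit to exponential decay.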

[10] = Binding affinity to Escherichia coli LolA
[11] = Half life of the compound in acetate buffer at pH 4 at 250 uM measured up to 48 hrs by reverse phase HPLC analysis; type: physicochemical; method in brief: as §2
[12] = Half life of the compound in citrate buffer at pH 11 at 250 uM measured up to 48 hrs by reverse phase HPLC analysis; type: physicochemical; method in brief: as §2
[13] = Half life of the compound in DMSO at 250 uM measured up to 48 hrs by reverse phase HPLC analysis; type: physicochemical; method in brief: as §2
[14] = system: Escherichia coli; assay: Potency index, ratio of MAC13243 MIC to compound MIC for Escherichia coli MG1655 overexpressing lolA; type: functional

SMILES	MIC [1] [µg/mL]	MIC [2] [µg/mL]	MIC [3] [µg/mL]	other results
N=C(N)CCc1ccc(Cl)cc1	> 256	128 (≈ 701 µM)	> 256	
N=C(N)SCc1ccc(Br)cc1	> 256	16 (≈ 65.3 µM)	4 (≈ 16.3 µM)	
N=C(N)SCc1ccc(Cl)cc1Cl	> 256	32 (≈ 136 µM)	1 (≈ 4.25 µM)	
N=C(N)c1ccc(Cl)cc1	4 (≈ 25.9 µM)	64 (≈ 414 µM)	> 256	
N=C(N)SCc1ccccc1 [BENZYL CARBAMIMIDOTHIOATE]	> 256	32 (≈ 192 µM)	64 (≈ 385 µM)	
COc1cc(Cc2cnc(N)nc2N)cc(OC)c1OC				Activity [4]: inactive
N=C(N)SCCc1ccc(Cl)cc1	> 256	128 (≈ 596 µM)	> 256	
CN(C)[C@@H]1C(O)=C(C(N)=O)C(=O)[C@@]2(O)C(O)=C3C(=O)c4c(O)cccc4[C@@](C)(O)[C@H]3C[C@@H]12				Activity [4]: inactive
N=C(N)SCc1ccc(Cl)c(Cl)c1	> 256	16 (≈ 68 µM)	2 (≈ 8.51 µM)	Kd [5]: 200 µM; Ratio [6]: 32; Activity [7]: Active; Ratio [8]: 16
Oc1cc(Cl)ccc1Oc1ccc(Cl)cc1Cl				Activity [4]: inactive
COc1ccc(CSC(=N)N)cc1	> 256	32 (≈ 163 µM)	> 256	
COc1ccc(CCN)cc1OC			> 256	
N=C(N)SCc1ccc(F)cc1	> 256	16 (≈ 86.8 µM)	16 (≈ 86.8 µM)	
CO[C@H]1/C=C/O[C@@]2(C)Oc3c(C)c(O)c4c(O)c(c(/C=N/N5CCN(C)CC5)c(O)c4c3C2=O)NC(=O)/C(C)=C\C=C\[C@H](C)[C@H](O)[C@@H](C)[C@@H](O)[C@@H](C)[C@H](OC(C)=O)[C@@H]1C				Activity [4]: inactive
N=C(N)SCc1ccc([N+](=O)[O-])cc1	> 256	64 (≈ 303 µM)	32 (≈ 151 µM)	
N=C(N)SCCCc1ccc(Cl)cc1	> 256	128 (≈ 560 µM)	> 256	
CCn1cc(C(=O)O)c(=O)c2cc(F)c(N3CCNCC3)cc21				Activity [4]: inactive
N=C(N)OCc1ccc(Cl)cc1	> 256	32 (≈ 173 µM)	32 (≈ 173 µM)	
COc1ccc(CCN2CN=C(SCc3ccc(Cl)cc3)NC2)cc1OC	256 (≈ 631 µM)	32 (≈ 78.8 µM)	8 (≈ 19.7 µM)	half-life at 250 µM [9]: 13 h; Kd [10]: 8 µM; Ratio [6]: 32; Activity [7]: Active; half-life at 250 µM [11]: 4 h; Ratio [8]: 16; half-life at 250 µM [12]: 59 h; half-life at 250 µM [13]: 257 h
N=C(N)Sc1ccc(Cl)cc1	4 (≈ 21.4 µM)	64 (≈ 343 µM)	> 256	
C/N=C(\NC)SCc1ccc(Cl)c(Cl)c1	> 256	256 (≈ 973 µM)	256 (≈ 973 µM)	
N=C(N)SCc1cccc(Cl)c1	> 256	> 256	64 (≈ 319 µM)	
N=C(N)SCc1ccc(Cl)cc1	> 256	16 (≈ 79.7 µM)	2 (≈ 9.97 µM)	Ratio [14]: 4; Kd [5]: 150 µM; Ratio [6]: 32; Ratio [8]: 16
N=C(N)CSCc1ccc(Cl)cc1	> 256	128 (≈ 596 µM)	> 256	
CN[C@@H]1[C@H](O)[C@H](NC)[C@H]2O[C@@]3(O)C(=O)C[C@@H](C)O[C@H]3O[C@@H]2[C@H]1O				Activity [4]: inactive
N=C(N)SCc1ccccc1Cl	> 256	64 (≈ 319 µM)	16 (≈ 79.7 µM)	
N=C(N)NCc1ccc(Cl)cc1	> 256	128 (≈ 697 µM)	256 (≈ 1390 µM)	
N=C(N)SCc1ccc(I)cc1	> 256	32 (≈ 110 µM)	16 (≈ 54.8 µM)	
CC1(C)S[C@@H]2[C@H](NC(=O)[C@H](N)c3ccccc3)C(=O)N2[C@H]1C(=O)O				Activity [4]: inactive
C[C@@H]1O[C@@H]1P(=O)(O)O [FOSFOMYCIN]				Ratio [6]: 16
